Test results as given in the EternaBench riboswitch data.

Tested on: MS2 coat protein
Test: apparent Kd, MS2 coat protein; higher = weaker binding; RNA-MaP array; FMN 200 µM where present
Outline: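 Stalled E. coli RNA polymerase transcribed the designs on Illumina sequencing-chip clusters. SNAP-549-labelled MS2 coat protein was titrated from 0.7 or 1.5 nM, doubling to 3 µM, without and then with constant ligand, in 100 mM Tris-HCl pH 7.5, 80 mM KCl, 4 mM MgCl2, BSA, DTT, yeast tRNA and Tween-20. Per-cluster binding curves were fitted to green signal normalised to red-channel RNA signal and control-cluster median Fmax. The apparent Kd is the median of the filtered fits.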

[1] = designed as: OFF switch for flavin mononucleotide, no ligand
[2] = ligand present: flavin mononucleotide, designed as: OFF switch for flavin mononucleotide
[3] = designed as: ON switch for flavin mononucleotide, no ligand
[4] = ligand present: flavin mononucleotide, designed as: ON switch for flavin mononucleotide

Row | Sequence | apparent Kd [1] | apparent Kd [2] | apparent Kd [3] | apparent Kd [4]
1 | AAAGUGUGAGGAUAUUCGUAGUACACGGAGACGUGUAUUACGGAGAAGGCACAUGAGGAUCACCCAUGUUCCUU | 20.4 nM | 143 nM |  | 
2 | CCUUCACAUGAGGAUCACCCAUGUGAGGAUAUCCUGCGAGGAUCAAAAGAUCCUCGUGGGAGAAGGCACAUGGA | 110 nM | 180 nM |  | 
3 | GCGUGACAUGAGGAUCACCCAUGUGAGGAUAUCUGGAUAAUCUUUAUUUUAGAUAUCCAGAGAAGGCACAUGCU | 162 nM | 117 nM |  | 
4 | UUUUUGUCAGGAUAUGAUUAGAUCUACUUCGGUAGAUCUAAUCAGAAGGGACAUGAGGAUCACCCAUGUAGUUU | 36.5 nM | 141 nM |  | 
5 | GGUCGUCACAUCUACAUGAGGAUCACCCAUGUCAAAAGACAUGAGGAUAUGCAUCCUAAUUGGAUGCAGAAGGCAUGGACGACC |  |  | 1280 nM | 66.8 nM
6 | AAAGUGCAAGGAUAUAUAUGAAAAGUUACGAAAGUAACAAAACAUGAGGAUCACCCAUGUAGAAGGUGCACAAA | 27.8 nM | 24.4 nM |  | 
7 | UAAUCGUUGCAGAAGGUUAUUAUUAUAACGUGACACUUAACAUGAGGAUCACCCAUGUUUUUUAUGAAGGAUAUGCAACGGUAG | 7.07 nM | 7.29 nM |  | 
8 | UUUUACGUAGGAUAUACAUUUUUUUUAUUAUUUUCAUUAUUACAUGAGGAUCACCCAUGUAGAAGGACGAUUUU | 22.8 nM | 22 nM |  | 
9 | GAACAUGUCCGAGGAUAUCUGAGAUCAUUUUCAAGAGAAGGCGGACAUGAGGAUCACCCAUGUCUCUCCUCAUCAACUCCAAAU | 6.95 nM | 38.5 nM |  | 
10 | AAAUGGGCGUAGGAUAUGAGAUGGUCUAGCAGCUCAGAAGGACGCACAUGAGGAUCACCCAUGUGAUCGGACUA |  | 224 nM |  | 
11 | ACCGAGACAGAAGGAUAUACAUUGGUUACGCUGUUCGCGUCCUCGACCACAUGAGGAUCACCCAUGUAGAAGGUUUGUAGCGCG | 16.5 nM | 42.7 nM |  | 
12 | AAACAUGUCCGAGGAUAUCUGAGAUCAUUUUCAAGAGAAGGCGGACAUGAGGAUCACCCAUGUCUCUCCUCAUCAACUCUAAAU | 5.99 nM | 36.9 nM |  | 
13 | ACAUGAGGAUCUCCCAUGUAAAAUUAGGAUAUAUAACUACACAUGAGGAUCACCCAUGUUUAACCGUAGAAGGGAUAAAUAAUU |  |  | 986 nM | 1020 nM
14 | GAGUGACAUGAGGAUCACCCAUGUGAGGAUAUCGGACGGACCAAAUUAACAAUAUUUGCGAGAAGGCACAUCGG | 88.5 nM | 130 nM |  | 
15 | GGAUACGACAGAGGAUAUACGUGCUAGAGAUACUAGCAAAAUUUCCUCACAUGAGGAUCACCCAUGUAGAAGGCUGUCCUAUCG | 16.2 nM | 337 nM |  | 
16 | GUAGCUACAAUUAUACAUGAGGAUCACCCAUGUUACAUGGGUAAGGAUAUUGAGGUUAUUAUUGUCAAGAAGGUACUAUGCUAC |  |  | 505 nM | 71.6 nM
17 | UUGUGGUGCGUAGGAUAUCAUUGAGGGUCACCCUGAGAAGGACGUGAGGACAUGAGGAUCACCCAUGUGGAUCACCCAUGUCAU | 222 nM | 355 nM |  | 
18 | AAGCACUGAUAAUAAUGUAGAAAUACAUGAGGAUCACCCAUGUAGGAUAUCGUCAGGAAUACUGACGAGAAGGACAUACAGUGC | 16.2 nM | 24.7 nM |  | 
19 | GAUUGACAUGAGGAUCACCCAUGUGAGGAUAUCGGCUGGACCGUGUUGGCUUCCGUUUCGAGAAGGCGCAUAGG | 26.1 nM | 48.3 nM |  | 
20 | UCGAGGUCAGGAUAUACAUGAGGAUCACCCAUGUUGAGAUAAGGUAGGAAAAGAGUAGGUAGAAGGGACGAGAG | 27.6 nM | 30.9 nM |  | 
21 | ACAUGAGGAUCACCCAUGUGACAAGAAUGGCUGAUACAGAGACAGGAUAUAGGUGCAUAUCUAACCUAGAAGGGUCAUGACUGG | 35.2 nM | 31.9 nM |  | 
